# What was measured:
# Streptococcus pyogenes [1] = assay: Antibacterial activity against macrolide-resistant Streptococcus pyogenes 2094 harboring erm(A) gene after 5 passages and 10 compound-free subculturing by retest method
# Streptococcus pneumoniae [2] = assay: Antibacterial activity against macrolide-resistant Streptococcus pneumoniae 1635 harboring erm(A) gene after 32 passages and 10 compound-free subculturing by retest method; format: functional
# Summary of the method: (§1)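 Multistep selection by daily serial passage in subinhibitory drug concentrations. Medium was cation-adjusted Mueller-Hinton broth plus 5% lysed horse blood. Each day the next inoculum came from the tube 1–2 dilutions below the MIC whose turbidity matched the growth control, for up to 50 days. Clone MICs by CLSI macrodilution; identity to the parent confirmed by SmaI PFGE.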
# Streptococcus pyogenes [3] = assay: Antibacterial activity against macrolide-susceptible Streptococcus pyogenes 2132 after overnight incubation by agar dilution method
# Streptococcus pneumoniae [4] = assay: Antibacterial activity against macrolide-susceptible Streptococcus pneumoniae 1077 after 29 passages and 10 compound-free subculturing by retest method; format: functional
# Streptococcus pneumoniae [5] = assay: Antibacterial activity against Streptococcus pneumoniae harboring mef(A) gene after overnight incubation by agar dilution method; format: functional
# Summary of the method: (§2)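 Clinical isolates collected 1998–2008, with macrolide-resistance genes confirmed by PCR. MICs by agar dilution on Mueller-Hinton agar with 5% sheep blood. Inoculum 10^4 CFU/spot, incubated overnight at 35°C in ambient air. S. pneumoniae ATCC 49619 was the quality-control strain in every run.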
# Streptococcus pneumoniae [6] = assay: Antibacterial activity against macrolide-resistant Streptococcus pneumoniae 3665 harboring mef(A) gene after overnight incubation by agar dilution method; format: functional
# Streptococcus pneumoniae [7] = assay: Antibacterial activity against macrolide-resistant Streptococcus pneumoniae 1076 harboring erm(B) and mef(A) gene after 18 passages and 10 compound-free subculturing by retest method; format: functional
# Summary of the method: as §1
# Streptococcus pneumoniae [8] = assay: Antibacterial activity against macrolide-susceptible Streptococcus pneumoniae 7127 harboring S20N mutation in L4 ribosomal protein and A105V mutation in L22 ribosomal protein after overnight incubation by agar dilution method; format: functional
# Streptococcus pyogenes [9] = assay: Antibacterial activity against macrolide-resistant Streptococcus pyogenes 237 harboring mutation in L4 ribosomal protein after overnight incubation by agar dilution method
# Streptococcus pneumoniae [10] = assay: Antibacterial activity against penicillin-susceptible Streptococcus pneumoniae after overnight incubation by agar dilution method; format: functional
# Summary of the method: (§3)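 Agar dilution on Mueller-Hinton agar supplemented with 5% sheep blood. Inoculum 10^4 CFU/spot, incubated overnight at 35°C in ambient air. Test strains were clinical pneumococcal isolates. S. pneumoniae ATCC 49619 was included as the quality control strain in each run. MIC range, MIC50 and MIC90 were reported for each susceptibility category.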
# Streptococcus pneumoniae [11] = assay: Antibacterial activity against macrolide-resistant Streptococcus pneumoniae 3009 harboring mutation in 23S rRNA after 25 passages and 10 compound-free subculturing by retest method; format: functional
# Streptococcus pneumoniae [12] = assay: Antibacterial activity against penicillin-resistant Streptococcus pneumoniae after overnight incubation by agar dilution method; format: functional
# Summary of the method: as §3
# Streptococcus pyogenes [13] = assay: Antibacterial activity against macrolide-resistant Streptococcus pyogenes harboring erm(B) gene after overnight incubation by agar dilution method; format: functional
# Summary of the method: (§4)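 Agar dilution MICs on Mueller-Hinton agar with 5% sheep blood. Inoculum 10^4 CFU/spot, incubated overnight at 35°C in ambient air. Clinical S. pneumoniae or group A streptococcal isolates; resistance genotypes (erm(B), erm(A), mef(A)/mef(E)) were assigned by PCR. S. pneumoniae ATCC 49619 served as QC strain in each run. Range, MIC50 and MIC90 reported per phenotype group.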
# Streptococcus pneumoniae [14] = assay: Antibacterial activity against macrolide-susceptible Streptococcus pneumoniae 1077 after 15 passages and 10 compound-free subculturing by retest method; format: functional
# Streptococcus pneumoniae [15] = assay: Antibacterial activity against Streptococcus pneumoniae harboring mutation in 23S rRNA after overnight incubation by agar dilution method; format: functional
# Summary of the method: as §2
# Streptococcus pneumoniae [16] = assay: Antibacterial activity against Streptococcus pneumoniae harboring erm(B) and mef(A) gene after overnight incubation by agar dilution method; format: functional
# Summary of the method: as §2
# Streptococcus pneumoniae [17] = assay: Antibacterial activity against macrolide-susceptible Streptococcus pneumoniae 1077 after 43 passages and 10 compound-free subculturing by retest method; format: functional
# Streptococcus pyogenes [18] = assay: Antibacterial activity against Streptococcus pyogenes harboring mef(A) gene after overnight incubation by agar dilution method; format: functional
# Summary of the method: as §2
# Streptococcus pyogenes [19] = assay: Antibacterial activity against macrolide-resistant Streptococcus pyogenes 2011 harboring mef(A) gene after overnight incubation by agar dilution method
# Streptococcus pyogenes [20] = assay: Antibacterial activity against macrolide-resistant Streptococcus pyogenes 2368 harboring erm(B) gene after 18 passages and 10 compound-free subculturing by retest method
# Streptococcus pyogenes [21] = assay: Antibacterial activity against macrolide-resistant Streptococcus pyogenes 2094 harboring erm(A) gene after 22 passages and 10 compound-free subculturing by retest method
# Streptococcus pneumoniae [22] = assay: Antibacterial activity against macrolide-resistant Streptococcus pneumoniae 2686 harboring mutation in L4 ribosomal protein after 22 passages and 10 compound-free subculturing by retest method; format: functional
# Streptococcus pyogenes [23] = assay: Antibacterial activity against macrolide-resistant Streptococcus pyogenes 2094 harboring erm(A) gene after 43 passages and 10 compound-free subculturing by retest method
# Streptococcus pneumoniae [24] = assay: Antibacterial activity against macrolide-susceptible Streptococcus pneumoniae 7127 harboring S20N mutation in L4 ribosomal protein and A105V mutation in L22 ribosomal protein after 29 passages and 10 compound-free subculturing by retest method; format: functional
# Streptococcus pyogenes [25] = assay: Antibacterial activity against macrolide-resistant Streptococcus pyogenes 2094 harboring erm(A) gene after 34 passages and 10 compound-free subculturing by retest method
# Streptococcus pneumoniae [26] = assay: Antibacterial activity against macrolide-resistant Streptococcus pneumoniae 3665 harboring mef(A) gene after 14 passages and 10 compound-free subculturing by retest method; format: functional
# Streptococcus pneumoniae [27] = assay: Antibacterial activity against macrolide-resistant Streptococcus pneumoniae 2686 harboring mutation in L4 ribosomal protein after overnight incubation by agar dilution method; format: functional
# Streptococcus pyogenes [28] = assay: Antibacterial activity against macrolide-resistant Streptococcus pyogenes 2011 harboring mef(A) gene after 35 passages and 10 compound-free subculturing by retest method
# Streptococcus pneumoniae [29] = assay: Antibacterial activity against macrolide-susceptible Streptococcus pneumoniae after overnight incubation by agar dilution method; format: functional
# Summary of the method: as §4
# Streptococcus pneumoniae [30] = assay: Antibacterial activity against Streptococcus pneumoniae harboring mutation in L4 ribosomal protein after overnight incubation by agar dilution method; format: functional
# Summary of the method: as §2
# Streptococcus pneumoniae [31] = assay: Antibacterial activity against Streptococcus pneumoniae harboring erm(A) gene after overnight incubation by agar dilution method; format: functional
# Summary of the method: as §2
# Streptococcus pneumoniae [32] = assay: Antibacterial activity against macrolide-resistant Streptococcus pneumoniae 1635 harboring erm(A) gene after 49 passages and 10 compound-free subculturing by retest method; format: functional
# Summary of the method: as §1
# Streptococcus pneumoniae [33] = assay: Antibacterial activity against macrolide-resistant Streptococcus pneumoniae harboring erm(B) gene after overnight incubation by agar dilution method; format: functional
# Summary of the method: as §4
structure (smiles),measurement,setting,value
CC[C@H]1OC(=O)[C@H](C)C(=O)[C@H](C)[C@@H](O[C@@H]2O[C@H](C)C[C@H](N(C)C)[C@H]2O)[C@](C)(OC)C[C@@H](C)C(=O)[C@H](C)[C@H]2N(CCCCn3cnc(-c4cccnc4)c3)C(=O)O[C@]12C [TELITHROMYCIN],MIC,Streptococcus pyogenes [1],0.03 µg/mL
same,MIC,Streptococcus pneumoniae [2],0.03 µg/mL
same,MIC,Streptococcus pyogenes [3],0.008 µg/mL
same,MIC,Streptococcus pneumoniae [4],0.125 µg/mL
same,MIC50,Streptococcus pneumoniae [5],0.125 µg/mL
same,MIC90,Streptococcus pneumoniae [5],0.25 µg/mL
same,MIC,Streptococcus pneumoniae [6],0.125 µg/mL
same,MIC,Streptococcus pneumoniae [7],32 µg/mL
same,MIC,Streptococcus pneumoniae [8],0.008 µg/mL
same,MIC,Streptococcus pyogenes [9],0.06 µg/mL
same,MIC50,Streptococcus pneumoniae [10],0.06 µg/mL
same,MIC90,Streptococcus pneumoniae [10],0.25 µg/mL
same,MIC,Streptococcus pneumoniae [11],0.06 µg/mL
same,MIC50,Streptococcus pneumoniae [12],0.125 µg/mL
same,MIC90,Streptococcus pneumoniae [12],0.5 µg/mL
same,MIC50,Streptococcus pyogenes [13],8 µg/mL
same,MIC90,Streptococcus pyogenes [13],16 µg/mL
same,MIC,Streptococcus pneumoniae [14],0.25 µg/mL
same,MIC,Streptococcus pneumoniae [15],0.03 µg/mL
same,MIC50,Streptococcus pneumoniae [16],0.5 µg/mL
same,MIC90,Streptococcus pneumoniae [16],1 µg/mL
same,MIC,Streptococcus pneumoniae [17],0.06 µg/mL
same,MIC50,Streptococcus pyogenes [18],0.5 µg/mL
same,MIC90,Streptococcus pyogenes [18],1 µg/mL
same,MIC,Streptococcus pyogenes [19],0.5 µg/mL
same,MIC,Streptococcus pyogenes [20],> 64 µg/mL
same,MIC,Streptococcus pyogenes [21],0.125 µg/mL
same,MIC,Streptococcus pneumoniae [22],0.25 µg/mL
same,MIC,Streptococcus pyogenes [23],0.5 µg/mL
same,MIC,Streptococcus pneumoniae [24],0.016 µg/mL
same,MIC,Streptococcus pyogenes [25],0.03 µg/mL
same,MIC,Streptococcus pneumoniae [26],0.25 µg/mL
same,MIC,"Streptococcus pneumoniae [26]; Streptococcus pneumoniae, 3665, read-out: MIC",0.25 µg/mL
same,MIC,Streptococcus pneumoniae [27],0.06 µg/mL
same,MIC,Streptococcus pyogenes [28],0.25 µg/mL
same,MIC50,Streptococcus pneumoniae [29],0.03 µg/mL
same,MIC90,Streptococcus pneumoniae [29],0.03 µg/mL
same,MIC50,Streptococcus pneumoniae [30],0.125 µg/mL
same,MIC90,Streptococcus pneumoniae [30],0.25 µg/mL
same,MIC,Streptococcus pneumoniae [31],0.03 µg/mL
same,MIC,Streptococcus pneumoniae [32],0.016 µg/mL
same,MIC50,Streptococcus pneumoniae [33],0.06 µg/mL
same,MIC90,Streptococcus pneumoniae [33],1 µg/mL

# Reference: ChEMBL document CHEMBL1240350, “In vitro activity of CEM-101 against Streptococcus pneumoniae and Streptococcus pyogenes with defined macrolide resistance mechanisms” (Antimicrob Agents Chemother, 2010)
